# Measurements as given in ChEMBL document CHEMBL3351374, “Semisynthetic teicoplanin derivatives as new influenza virus binding inhibitors: synthesis and antiviral studies” (Bioorg Med Chem Lett, 2014).
# Columns and labels:
# [1] = system: Bacillus spizizenii; test: Antibacterial activity against Bacillus subtilis ATCC 6633 by broth microdilution method; format: functional
# [2] = system: Staphylococcus aureus; test: Antibacterial activity against methicillin-sensitive Staphylococcus aureus ATCC 29213 by broth microdilution method; format: functional
# [3] = system: Staphylococcus aureus; test: Antibacterial activity against methicillin-resistant Staphylococcus aureus ATCC 33591 by broth microdilution method; format: functional
# [4] = system: Staphylococcus epidermidis; test: Antibacterial activity against biofilm forming Staphylococcus epidermidis ATCC 35984 by broth microdilution method; format: functional
# [5] = system: Enterococcus faecalis; test: Antibacterial activity against Enterococcus faecalis ATCC 29212 by broth microdilution method; format: functional
# [6] = system: Staphylococcus epidermidis; test: Antibacterial activity against biofilm forming Staphylococcus epidermidis harboring mecA gene by broth microdilution method; format: functional
# [7] = system: Enterococcus faecalis; test: Antibacterial activity against vanA gene-positive Enterococcus faecalis 15376 by broth microdilution method; format: functional
# [8] = system: Enterococcus faecalis; test: Antibacterial activity against vanA gene-positive Enterococcus faecalis ATCC 51299 by broth microdilution method; format: functional
# [9] = system: Influenza A virus; test: Antiviral activity against Influenza A virus (A/PR/8/34(H1N1)) infected in MDCK cells assessed as reduction in host cell viability after 72 hrs by MTS assay; format: functional, organism-based; conditions: A/Puerto Rico/8/1934(H1N1)
# [10] = system: Influenza A virus; test: Antiviral activity against Influenza A virus (A/PR/8/34(H1N1)) infected in MDCK cells assessed as virus-induced cytopathic effect after 72 hrs by microscopy; format: functional, organism-based; conditions: A/Puerto Rico/8/1934(H1N1)
# [11] = system: Influenza A virus; test: Antiviral activity against Influenza A virus A/Virginia/ATCC3/2009 infected in MDCK cells assessed as virus-induced cytopathic effect after 72 hrs by microscopy; format: functional, organism-based; conditions: A/Virginia/ATCC3/2009, MDCK
# [12] = system: Influenza A virus; test: Antiviral activity against Influenza A virus A/Virginia/ATCC3/2009 infected in MDCK cells assessed as reduction in host cell viability after 72 hrs by MTS assay; format: functional, organism-based; conditions: A/Virginia/ATCC3/2009, MDCK
# [13] = Antiviral activity against Influenza A virus (A/HK/7/1987(H3N2)) infected in MDCK cells assessed as virus-induced cytopathic effect after 72 hrs by microscopy; format: functional, cell-based, Influenza A virus (A/Hong Kong/7/1987(H3N2))
# [14] = Antiviral activity against Influenza A virus (A/HK/7/1987(H3N2)) infected in MDCK cells assessed as reduction in host cell viability after 72 hrs by MTS assay; format: functional, cell-based, Influenza A virus (A/Hong Kong/7/1987(H3N2))
# [15] = Cytotoxicity against MDCK cells assessed as reduction in cell viability after 72 hrs by MTS assay; format: cell-based, Canis lupus familiaris; conditions: dog
# [16] = Cytotoxicity against MDCK cells assessed as change in cell morphology after 72 hrs by microscopy; format: cell-based, Canis lupus familiaris; conditions: dog
# Summary of the method: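 Uninfected MDCK cells exposed to compound. MCC is the minimal concentration causing minimal alterations in cell morphology, assessed by microscopy.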
# [17] = system: Influenza B virus; test: Antiviral activity against Influenza B virus (B/HK/05/1972) infected in MDCK cells assessed as virus-induced cytopathic effect after 72 hrs by microscopy; format: functional, cell-based; conditions: B/Hong Kong/05/1972, MDCK
# [18] = system: Influenza B virus; test: Antiviral activity against Influenza B virus (B/HK/05/1972) infected in MDCK cells assessed as reduction in host cell viability after 72 hrs by MTS assay; format: functional, cell-based; conditions: B/Hong Kong/05/1972, MDCK
# [19] = Cytotoxicity against chicken RBC assessed as minimum concentration required for hemagglutination by microscopy; format: cell-based, Gallus gallus; conditions: erythrocyte
# Summary of the method: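 Chicken red blood cells incubated with compound without virus. The value is the minimal concentration causing hemagglutination.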
# [20] = Inhbition of Influenza A virus (A/X-31(H3N2) hemagglutinin binding to 2 hrs compound pre-incubated MDCK cells assessed as reduction in viral RNA measured after 1 hr by RT-qPCR analysis; format: cell-based
# Summary of the method: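 Influenza virus binding to MDCK host cells measured with compound at 50, 10, 2 and 0.4 µM.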
# [21] = Selectivity ratio of CC50 for MDCK cells assessed as reduction in cell viability after 72 hrs by MTS assay to EC50 for Influenza A virus A/Virginia/ATCC3/2009 infected in MDCK cells; format: cell-based; conditions: dog, read-out: Ratio CC50/EC50
# [22] = Selectivity ratio of MCC for MDCK cells assessed as change in cell morphology after 72 hrs by microscopy to EC50 for Influenza A virus A/Virginia/ATCC3/2009 infected in MDCK cells; format: cell-based; conditions: dog
# [23] = Retention time of the compound by HPLC method; format: physicochemical
# [24] = system: Influenza A virus; test: Antiviral activity against Influenza A virus infected in chicken RBC assessed as minimum concentration required for inhibition of 4 hemagglutinating units of virus-induced hemagglutination after 1 hr by microscopy; format: functional
# Summary of the method: (§1)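 Chicken red blood cells incubated with virus at 1, 2 or 4 HA-U plus compound. The value is the minimal concentration causing inhibition of hemagglutination.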
# [25] = system: Influenza A virus; test: Antiviral activity against Influenza A virus infected in chicken RBC assessed as minimum concentration required for inhibition of 2 hemagglutinating units of virus-induced hemagglutination after 1 hr by microscopy; format: functional; summary of the method: as §1
# [26] = system: Influenza A virus; test: Antiviral activity against Influenza A virus infected in chicken RBC assessed as minimum concentration required for inhibition of 1 hemagglutinating unit of virus-induced hemagglutination after 1 hr by microscopy; format: functional; summary of the method: as §1
Structure (SMILES),MIC [1] [µg/mL],MIC [2] [µg/mL],MIC [3] [µg/mL],MIC [4] [µg/mL],MIC [5] [µg/mL],MIC [6] [µg/mL],MIC [7] [µg/mL],MIC [8] [µg/mL],EC50 [9] [µM],EC50 [10] [µM],EC50 [11] [µM],EC50 [12] [µM],EC50 [13] [µM],EC50 [14] [µM],CC50 at 72 h [15] [µM],MCC at 72 h [16] [µM],EC50 [17] [µM],EC50 [18] [µM],other results
COc1ccc(CO[C@H]2[C@H](OC)[C@@H](OC)[C@@H](OC)O[C@@H]2COCCOCCOCCOCCOCc2cn([C@H]3C(=O)N[C@@H]4Cc5ccc(c(Cl)c5)Oc5cc6cc(c5O)Oc5ccc(cc5Cl)[C@@H](O[C@@H]5O[C@H](CO)[C@@H](O)[C@H](O)[C@H]5NC(C)=O)[C@@H]5NC(=O)[C@H](NC(=O)[C@@H]6NC(=O)[C@@H](NC4=O)c4cc(O)cc(c4)Oc4cc3ccc4O)c3ccc(O)c(c3)-c3c(O)cc(O)cc3[C@@H](C(=O)O)NC5=O)nn2)cc1,16,16,32,16,32,32,32,32,–,–,–,–,–,–,–,–,–,–,–
CC(N)C12CC3CC(CC(C3)C1)C2 (centres undefined) [RIMANTADINE],–,–,–,–,–,–,–,–,5.3,4.6,> 500,> 500,0.051,0.046,> 500,≥ 500,> 500,> 500,–
C.CCCCCCCCO[C@H]1[C@@H](OC)O[C@H](COCCOCCOCCOCCOCc2cn([C@H]3C(=O)N[C@@H]4Cc5ccc(c(Cl)c5)Oc5cc6cc(c5O)Oc5ccc(cc5Cl)[C@@H](O[C@@H]5O[C@H](CO)[C@@H](O)[C@H](O)[C@H]5NC(C)=O)[C@@H]5NC(=O)[C@H](NC(=O)[C@@H]6NC(=O)[C@@H](NC4=O)c4cc(O)cc(c4)Oc4cc3ccc4O)c3ccc(O)c(c3)-c3c(O)cc(O)cc3[C@@H](C(=O)O)NC5=O)nn2)[C@@H](O)[C@@H]1OCCCCCCCC,–,–,–,–,–,–,–,–,> 100,> 100,1.8,1.3,2.3,2.2,12,≥ 4,> 100,> 100,Activity [19]: 50 µM; IC50 [20]: 7 µM; selectivity ratio at 72 h [21]: 4; selectivity ratio at 72 h [22]: 4; Retention_time [23]: 8.17 min
CCCCCCCCO[C@@H]1[C@@H](OCCCCCCCC)[C@@H](OC)O[C@H](COCCOCCOCCOCCOCc2cn([C@H]3C(=O)N[C@@H]4Cc5ccc(c(Cl)c5)Oc5cc6cc(c5O)Oc5ccc(cc5Cl)[C@@H](O[C@@H]5O[C@H](CO)[C@@H](O)[C@H](O)[C@H]5NC(C)=O)[C@@H]5NC(=O)[C@H](NC(=O)[C@@H]6NC(=O)[C@@H](NC4=O)c4cc(O)cc(c4)Oc4cc3ccc4O)c3ccc(O)c(c3)-c3c(O)cc(O)cc3[C@@H](C(=O)O)NC5=O)nn2)[C@H]1OCc1ccc(OC)cc1,256,128,64,16,32,256,128,256,–,–,–,–,–,–,–,–,–,–,Activity [24]: 12 µM; Activity [25]: 6.3 µM; Activity [26]: 0.78 µM
CC(=O)N[C@H]1[C@H]([C@H](O)[C@H](O)CO)OC(C(=O)O)=C[C@@H]1NC(=N)N [ZANAMIVIR],–,–,–,–,–,–,–,–,0.5,0.47,45,20,8.9,9,> 100,> 100,12,9.4,–
